# M5 antag: antagonists of human muscarinic M5 receptor (CHRM5) | P08912 | CHO-hM5 cells, Fluo-8 calcium fluorescence, ACh EC80 | inhibition, % at 3 µM | 0.59% of 360,000 active | AID 624040;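 active means inhibition above a per-plate cutoff, the mean of that plate's test compounds plus 3 SD, cut at about 27% in these data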;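 further: 0% = acetylcholine EC80 with DMSO and 100% = DMSO without agonist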
# Target sequence (P08912 whole entry, looked up): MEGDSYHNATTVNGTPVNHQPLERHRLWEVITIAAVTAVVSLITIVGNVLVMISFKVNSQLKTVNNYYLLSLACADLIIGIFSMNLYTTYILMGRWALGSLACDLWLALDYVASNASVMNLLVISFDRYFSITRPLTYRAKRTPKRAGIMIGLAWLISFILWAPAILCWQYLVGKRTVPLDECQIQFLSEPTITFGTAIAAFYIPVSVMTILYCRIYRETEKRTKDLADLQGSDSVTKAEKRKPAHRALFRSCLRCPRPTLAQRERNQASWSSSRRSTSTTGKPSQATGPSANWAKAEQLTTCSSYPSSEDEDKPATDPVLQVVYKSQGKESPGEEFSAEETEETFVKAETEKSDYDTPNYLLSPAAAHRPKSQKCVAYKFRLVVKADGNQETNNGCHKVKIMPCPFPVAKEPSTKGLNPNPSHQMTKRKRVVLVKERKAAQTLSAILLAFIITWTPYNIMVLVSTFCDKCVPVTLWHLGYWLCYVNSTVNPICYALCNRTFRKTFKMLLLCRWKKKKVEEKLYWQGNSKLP
# CHRM4 PAM: potentiates acetylcholine response at human M4 receptor; 0.4% of 360,000 active; P08173; CHO-K1 hM4/Gqi5, Fluo-8 calcium fluorescence, ACh EC20; 0% = ACh EC20, 100% = maximal ACh; activation, % at 3 µM; AID 624126;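 active means activation above its plate's cutoff, the mean activation of sample wells plus 3 SD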
# M4 antag: blocks acetylcholine activation of human M4 receptor. P08173. CHO-hM4 cells, ACh EC80, Fluo-8 calcium fluorescence. inhibition, % at 3 µM. 0.73% of 360,000 active. AID 624125;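 active means inhibition above its plate's cutoff, the mean inhibition of sample wells plus 3 SD, cut at about 27% in these data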;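 further: 0% = acetylcholine EC80 with DMSO and 100% = DMSO without agonist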
# CHRM5 PAM: positive allosteric modulators of human muscarinic M5 receptor | 0.3% of 360,000 active | activation, % at 3 µM | CHO-K1 hM5, Fluo-8 calcium, ACh EC20 PAM; 0% = ACh EC20, 100% = ACh EC100 | P08912;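 active means activation above the run cutoff, the mean activation of all test compounds plus 3 SD, cut at about 18% in these data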
#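 Replicates: One well per compound, no replicates | System: Human M5 receptor in CHO-K1 cells | Benchmarks: Low control EC20 acetylcholine (0%), high control EC100 acetylcholine (100%) | Probe or stimulus: Acetylcholine, EC20 level | Times: Fluo-8 loading 80 min at 37 °C plus 30 min room temperature | Signal: Intracellular calcium via Fluo-8 fluorescence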
# CHRM4 agonist: agonists of human muscarinic M4 receptor (CHRM4); P08173; CHO-K1 hM4/Gqi5, Fluo-8 calcium fluorescence; vehicle 0%, full acetylcholine response 100%; activation, % at 3 µM; 0.14% of 360,000 active; AID 624127;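 active means activation above the run mean over all test wells plus 3 SD, cut at about 32% in these data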;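 further: peak over basal fluorescence ratio per well then scaled between controls; 0% = DMSO wells and 100% = acetylcholine at EC100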
# M5 ag: CHRM5 agonism in calcium assay | P08912 | CHO-K1 hM5 cells, Fluo-8 calcium fluorescence; 0% DMSO wells, 100% maximal acetylcholine response | activation, % at 3 µM | 0.19% of 360,000 active;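 active means activation above the run's mean over test compounds plus 3 SD, cut at about 23% in these data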;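 further: signal is peak over basal fluorescence ratio across the kinetic read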
# * marks the source's active call; other numbers are inactive results. Most compounds without a hit are left out; they make up all but 1.8% or so of the library.
SMILES,M5 antag,CHRM4 PAM,M4 antag,CHRM5 PAM,CHRM4 agonist,M5 ag
Nc1nc(NCC2CCCO2)nc(Nc2cccc(Cl)c2)c1[N+](=O)[O-] (stereo unspecified),-0.6,5.1,1.2,7.7,1.4,5.0
O=C(Nc1cc(S(=O)(=O)N2CCCCC2)ccc1O)c1ccccc1NS(=O)(=O)c1ccc(F)cc1,13.1,-7.0,4.6,-6.1,0.8,0.1
O=C(NC1CCCCC1)C(C1CC1)n1c(=O)c(-c2ccccc2)nc2ccccc21 (stereo unspecified),12.6,-1.6,-17.6,-6.9,-0.8,-0.7
CS(=O)(=O)N(CC(=O)N1CCCCCC1)c1ccccc1,7.9,-3.2,10.2,-0.4,0.6,-7.1
S=c1[nH]nc(-c2ccncc2)n1/N=C/c1cn(-c2ccccc2)nc1-c1ccccc1,4.7,8.8,0.1,22.7*,12.3,17.3
CCNc1ccc(Br)cc(C(=O)/C=C/c2ccc(Cl)cc2Cl)c1=O,19.5,3.1,40.5*,12.0,5.5,5.4
O=C(NCC(c1ccco1)N1CCN(c2ccccc2F)CC1)c1ccc2c(c1)OCO2 (stereo unspecified),6.7,-3.2,11.4,-1.9,0.6,-0.7
CC(=O)Nc1nc2cc3c(cc2s1)OCO3,-1.3,6.8,-8.4,-17.9,1.6,38.4*
CCc1nc2ccc(C(=O)N3CCN(C(=O)c4ccco4)CC3)cn2c1N(CC)CCOC,-5.1,3.2,-11.9,2.6,1.0,-0.2
O=C(Cc1cccc(NC(=O)C2CCN(C(=O)C3CCCC3)CC2)c1)Nc1cccc(C(=O)N2CCCCC2)c1,-12.0,1.5,-12.6,1.6,-0.3,0.0
COc1cc2c3c(c1)C(C)=CC(C)(C)N3C(=O)C2=O,7.7,2.7,2.6,-4.8,-0.4,35.9*
Cc1ccc(NC(=O)c2ccc(NCc3ccc(F)cc3)nc2)cc1,31.8*,-0.3,2.9,-18.2,5.5,-3.4
CCOC(=O)c1[nH]c(CN2CCN(c3ccc(OC)cc3)CC2)c(C(=O)OCC)c1C,-7.5,-5.3,13.0,-1.2,14.1,17.5
CC(=O)c1ccc(N2CCN(c3ccccc3O)CC2)c([N+](=O)[O-])c1,30.7*,-17.3,11.5,-16.1,30.7,8.0
CCCCNC(=O)CN1C(=O)CSc2ccc(S(=O)(=O)N3CCOCC3)cc21,4.2,-1.6,7.2,-2.4,0.1,1.1
CCCCNc1c(-c2cccc(-c3cc(C(C)=O)cs3)c2)nc2ccc(C)cn12,19.8,-11.4,26.4,-34.5,20.8,-4.9
CCCCNc1nc(NCc2ccccc2)nc2ccccc12,82.2*,-17.9,90.0*,-24.8,105.4*,80.1*
COCc1cc(C)nc(SCC(=O)Nc2nc(C)cs2)c1C#N,-0.2,1.0,10.7,-1.7,3.4,-1.1
CCOc1ccc(CC(C(=O)NN)C(=O)NN)cc1CN(C)C,-8.9,19.2*,-22.2,2.9,-0.6,-1.0
CC(=NNc1nc2ccccc2o1)c1ncccn1,50.7*,-1.4,57.7*,-19.9,6.3,6.1
COc1ccc(CNC(=O)CNC(C)c2ccc(F)cc2)cc1 (stereo unspecified),-0.1,-18.2,53.2*,-2.3,1.6,-2.0
COc1cccc(-c2ccc(=O)n(CC(=O)Nc3ccc(C(=O)N4CCCC4)cc3)n2)c1,-1.3,9.2,-3.8,19.3*,-1.1,-6.1
COCCN(C(=S)Nc1ccc(C)cc1)C(C)c1cccnc1 (stereo unspecified),-0.2,7.3,-2.8,7.6,0.3,-3.6
Cc1ccccc1OCCC(=O)OCC(=O)c1c(N)n(CC(C)C)c(=O)n(C)c1=O,34.5*,-15.3,16.9,-14.2,23.0,4.8
CCOc1ccccc1N(C)C(=O)c1sc2ncn(CC(=O)N3CCCCC3C)c(=O)c2c1C (stereo unspecified),13.3,-2.9,-0.5,-3.7,3.4,-3.6
SMILES,M5 antag,CHRM4 PAM,M4 antag,CHRM5 PAM,CHRM4 agonist,M5 ag
CCOC(=O)c1c(S(=O)(=O)Nc2ccc(F)cc2Cl)c(C)n(C)c1C,-5.2,5.1,0.3,1.7,0.0,-8.3
COc1cccc(C2SCC(=O)N2c2ccc(C)cc2)c1OC (stereo unspecified),22.2,-38.9,64.9*,-18.9,-0.5,-7.4
Cc1ccccc1C[n+]1cccc2ccccc21,9.1,-2.9,17.5,-7.4,-0.1,-12.8
CN(C)S(=O)(=O)c1ccc(C(=O)N2CCN=C2SCc2cccnc2)cc1,-1.3,19.5*,14.2,4.0,2.1,-5.0
CC(=O)c1cn(CCOc2ccccc2C)c2ccccc12,28.9*,-12.5,25.6,-15.8,13.7,8.2
Cc1ccc([N+](=O)[O-])c(OCCCN2CCC(Cc3ccccc3)CC2)c1,22.0,-18.5,14.7,-18.1,39.4*,8.1
COCCn1c(=O)[nH]c2cc(C(=O)NC(C)C)ccc2c1=O,1.2,20.1*,-7.1,23.5*,0.3,-5.4
Cc1oc(-c2ccc(Cl)cc2)nc1CS(=O)CC(=O)NCCCN1CCN(Cc2ccccc2)CC1 (stereo unspecified),31.0*,-11.7,8.9,-12.2,6.5,-6.9
CSc1nnc(-c2cccc(C)c2)n1N,-1.2,32.1*,3.0,6.9,0.7,0.0
CN(C(=O)COc1ccccc1C(=O)NCCOc1ccccc1)c1ccccc1,42.6*,-39.4,59.6*,-18.5,24.5,3.4
CCc1ccc(C(=O)NNC(=O)C2CC(=O)N(Cc3ccccc3)C2)cc1 (stereo unspecified),0.8,2.9,-7.2,1.1,0.3,-0.8
CC(C)c1cc(C(=O)NCc2ccc(F)cc2)c(N)s1,-6.4,1.6,-6.5,18.4*,8.6,4.2
Cc1ccc(C2=NCCn3c2c2ccc(C(F)(F)F)cc2[n+]3[O-])cc1,2.4,9.2,-5.5,2.1,1.3,6.8
COc1cccc(-c2cc(C(=O)N3CCN(c4ncccn4)CC3)c3ccccc3n2)c1,16.5,-8.8,23.0,-15.9,14.3,3.8
C=CCN1C(=O)S/C(=C\c2ccc(N3CCOCC3)cc2C)C1=O,2.3,27.3*,-6.4,-1.5,5.4,2.3
S=C(NCCC(c1ccccc1)c1ccccc1)Nc1ccc(Cl)cc1,33.2*,-19.8,19.1,-14.1,8.7,0.6
CNS(=O)(=O)c1ccc(NC(=O)c2ccccn2)cc1,6.8,28.2*,-1.8,-1.3,3.4,1.4
CCOC(=O)C1=C(C)N(CCCC(=O)O)C(=O)NC1c1ccccc1 (stereo unspecified),10.7,5.1,1.1,-1.4,1.4,3.3
Cc1nc(NC(=O)c2cccc(Cl)c2)sc1C(=O)N1CCCCC1,2.7,-6.6,5.4,-2.8,0.9,-2.2
COc1ccc(/C=C2\SC(=S)N(CCCC(=O)N3CCN(C)CC3)C2=O)cc1,10.8,-3.3,-8.9,33.1*,10.2,6.1

# Assay outcomes deposited in PubChem BioAssay by The Scripps Research Institute Molecular Screening Center.
